Reference: ChEMBL document CHEMBL2311369, “Synthesis and anticonvulsant activity of new phenytoin derivatives” (Eur J Med Chem, 2013)

How the values were obtained:
Mus musculus [1] = test: Anticonvulsant activity in albino mouse assessed as protection against maximal electroshock-induced seizures measuring mean convulsion threshold at 100 mg/kg, po after 60 mins; assay type: functional
Outline: (§1)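 Adult albino mice (20–25 g, both sexes), groups of six, dosed orally with compound suspended in 1% Tween 80; vehicle controls. 60 min later, ear-electrode current ramped from 1 mA in 0.1 mA/0.2 s steps at 50 Hz until tonic hind-limb extension. Read-out is mean maximal tolerated current (mA), reported as mean ± S.E. of 5–6 animals. One-way ANOVA with Tukey post test versus control.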

Mus musculus [2] = test: Anticonvulsant activity in albino mouse assessed as protection against subcutaneous metrazol-induced seizures at 100 mg/kg, po administered 60 mins prior challenge measured over 20 mins; assay type: functional
Outline: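 Adult albino mice (20–25 g, both sexes), groups of six, dosed orally with 100 mg/kg; a separate group of six serves as control. Pentylenetetrazole 85 mg/kg given s.c. 60 min after dosing. Each mouse is watched alone for 20 min for tonic-clonic convulsions lasting at least 5 s. Mice without generalized convulsions count as protected; result is % protection.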

Mus musculus [3] = test: Neurotoxicity in albino mouse assessed as neurological deficit at 100 mg/kg, ip measured after 1 hr for period of 300 seconds by rotarod test; assay type: toxicity, organism-based; parameters: dose 100 mg/kg, route intraperitoneal; conditions: in vivo
Outline: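 Rotarod at 6 rpm with a 3 cm rod. Male albino mice get two training sessions of 10 and 15 min first. Compound given i.p. at 100 mg/kg in 1% Tween 80, groups of six; vehicle-treated controls. Mice are retested 1 h later. Result is % of mice unable to stay on the rod for 300 s.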

Mus musculus [4] = test: Anticonvulsant activity in albino mouse assessed as protection against maximal electroshock-induced seizures measuring mean convulsion threshold at 30 mg/kg, po after 60 mins; assay type: functional; outline: as §1

## O=C1NC(c2ccccc2)(c2ccccc2)C(=O)N1Cc1nnc(S)n1-c1ccc(Cl)cc1
Mus musculus [1]
  Activity: 6.2 mA
Mus musculus [2]
  Activity: 40%

## Cc1ccc(Nc2nnc(CN3C(=O)NC(c4ccccc4)(c4ccccc4)C3=O)s2)cc1
Mus musculus [1]
  Activity: 5.2 mA
Mus musculus [2]
  Activity: 40%

## COc1ccc(NC(=S)NNC(=O)CN2C(=O)NC(c3ccccc3)(c3ccccc3)C2=O)cc1
Mus musculus [1]
  Activity: 4 mA
Mus musculus [2]
  Activity: 80%
Mus musculus [3]
  Activity: 16.67%

## COc1ccc(-n2c(S)nnc2CN2C(=O)NC(c3ccccc3)(c3ccccc3)C2=O)cc1
Mus musculus [1]
  Activity: 6.6 mA
Mus musculus [2]
  Activity: 40%
Mus musculus [3]
  Activity: 50%

## Cc1ccc(-n2c(S)nnc2CN2C(=O)NC(c3ccccc3)(c3ccccc3)C2=O)cc1
Mus musculus [1]
  Activity: 6.6 mA
Mus musculus [2]
  Activity: 20%

## CCNC(=S)NNC(=O)CN1C(=O)NC(c2ccccc2)(c2ccccc2)C1=O
Mus musculus [1]
  Activity: 5.2 mA
Mus musculus [2]
  Activity: 40%

## CCNc1nnc(CN2C(=O)NC(c3ccccc3)(c3ccccc3)C2=O)s1
Mus musculus [1]
  Activity: 5 mA
Mus musculus [2]
  Activity: 60%

## COc1ccc(Nc2nnc(CN3C(=O)NC(c4ccccc4)(c4ccccc4)C3=O)s2)cc1
Mus musculus [1]
  Activity: 4 mA
Mus musculus [2]
  Activity: 20%

## O=C(CN1C(=O)NC(c2ccccc2)(c2ccccc2)C1=O)NNC(=S)Nc1ccccc1
Mus musculus [1]
  Activity: 8.4 mA
Mus musculus [2]
  Activity: 50%
Mus musculus [3]
  Activity: 0%
Mus musculus [4]
  Activity: 6.143 mA

## O=C(CN1C(=O)NC(c2ccccc2)(c2ccccc2)C1=O)NNC(=S)Nc1ccc(Cl)cc1
Mus musculus [1]
  Activity: 5.4 mA
Mus musculus [2]
  Activity: 0%

## Cc1ccc(NC(=S)NNC(=O)CN2C(=O)NC(c3ccccc3)(c3ccccc3)C2=O)cc1
Mus musculus [1]
  Activity: 5.8 mA
Mus musculus [2]
  Activity: 60%

## O=C1NC(c2ccccc2)(c2ccccc2)C(=O)N1Cc1nnc(S)n1-c1ccccc1
Mus musculus [1]
  Activity: 6.6 mA
Mus musculus [2]
  Activity: 40%
Mus musculus [3]
  Activity: 33.33%

## CCn1c(S)nnc1CN1C(=O)NC(c2ccccc2)(c2ccccc2)C1=O
Mus musculus [1]
  Activity: 5.8 mA
Mus musculus [2]
  Activity: 40%

## O=C1NC(c2ccccc2)(c2ccccc2)C(=O)N1Cc1nnc(Nc2ccccc2)s1
Mus musculus [1]
  Activity: 5 mA
Mus musculus [2]
  Activity: 60%

## O=C1NC(c2ccccc2)(c2ccccc2)C(=O)N1Cc1nnc(S)o1
Mus musculus [1]
  Activity: 5.5 mA
Mus musculus [2]
  Activity: 80%
Mus musculus [3]
  Activity: 40%

## O=C1NC(=O)C(c2ccccc2)(c2ccccc2)N1 [PHENYTOIN]
Mus musculus [1]
  Activity: 7.25 mA
Mus musculus [2]
  Activity: 80%

## O=C1NC(c2ccccc2)(c2ccccc2)C(=O)N1Cc1nnc(Nc2ccc(Cl)cc2)s1
Mus musculus [1]
  Activity: 4.25 mA
Mus musculus [2]
  Activity: 0%
